Laboratory results: publication PMC2532710 (Nucleic Acids Research, 2008)
Entries after “also recorded” stand apart in the source; their conditions may differ.

Columns and labels:
[1] = test system: protein-free HJ DNA; assay: peptide/RecG band shift assay on HJ; assay type: binding; details: data not shown
[2] = test system: HJ-4AP1; assay: 2-AP fluorescence titration of additional peptides, HJ-4AP1; assay type: binding; details: for 2-AP quenching / interaction with 4AP1 in HJ: 0.2 μM substrate, pH 7.8, 100 mM NaCl, 1.6% DMSO, peptide dimer 0.05-6.4 μM
In short: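 Test peptides (C-terminal amides, dissolved in DMSO) titrated as dimers at 0.05, 0.2, 0.8, 3.2 and 6.4 μM into 0.2 μM 2-AP-labelled HJ in 20 mM Tris-HCl pH 7.8, 100 mM NaCl, 1 mM EDTA, 1.6% DMSO at 24°C. Equilibrated ≥3 min with stirring. Excitation 315 nm, emission 365–375 nm. Adenine-substituted junction spectrum subtracted.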

[3] = test system: Cre/HJ complex; details: cited from earlier work
[4] = test system: HJ substrate; assay: 2-AP fluorescence quenching, HJ substrate; assay type: binding; details: center of both HJ and replication forks
In short: (§1)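 Substrates were annealed from oligos (boiled 5 min, slow-cooled), gel-purified on native 12% PAGE and quantified spectrophotometrically. After ≥10 min equilibration, emission was read at 330–430 nm (excitation 315 nm). Adenine-substituted spectra were subtracted, and fold decrease at 370 nm was taken versus no peptide.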

[5] = test system: protein-free HJ DNA; details: cited from earlier work
[6] = test system: RecG helicase; details: cited from earlier work
[7] = test system: RuvABC complex; details: cited from earlier work
[8] = test system: human RAD54 protein; details: cited from earlier work
[9] = test system: replication fork substrates; details: ref K. Kepple, Ph.D. Thesis, 2006; cited from earlier work
[10] = test system: replication fork substrate; assay: 2-AP fluorescence quenching, replication fork; assay type: binding; details: 2-AP fluorescence-based solution assay
In short: as §1

[11] = molecular target: T1, (WRWYCR)2 (synthetic); assay: EMSA
T1 chain: WRWYCR

[12] = molecular target: T2, RecG (Escherichia coli, UniProt P24230 1-693); assay: EMSA
T2 sequence: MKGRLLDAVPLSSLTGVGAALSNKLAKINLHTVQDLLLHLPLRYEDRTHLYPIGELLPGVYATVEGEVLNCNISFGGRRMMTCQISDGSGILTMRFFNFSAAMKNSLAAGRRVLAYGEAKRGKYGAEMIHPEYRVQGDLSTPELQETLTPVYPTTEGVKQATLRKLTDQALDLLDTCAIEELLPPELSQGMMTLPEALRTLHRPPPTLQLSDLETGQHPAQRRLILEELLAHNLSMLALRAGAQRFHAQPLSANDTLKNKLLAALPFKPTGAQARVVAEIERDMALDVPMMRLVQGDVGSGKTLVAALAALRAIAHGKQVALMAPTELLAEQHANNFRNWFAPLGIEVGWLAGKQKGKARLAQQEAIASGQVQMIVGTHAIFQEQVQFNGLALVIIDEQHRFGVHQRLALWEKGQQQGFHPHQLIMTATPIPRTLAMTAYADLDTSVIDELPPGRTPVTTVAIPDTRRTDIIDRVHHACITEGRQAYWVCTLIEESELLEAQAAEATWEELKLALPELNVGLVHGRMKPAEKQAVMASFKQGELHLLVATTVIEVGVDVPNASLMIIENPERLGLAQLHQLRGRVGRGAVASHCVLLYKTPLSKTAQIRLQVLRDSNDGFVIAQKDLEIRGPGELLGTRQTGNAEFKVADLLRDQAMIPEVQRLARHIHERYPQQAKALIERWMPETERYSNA

[13] = test system: HJ substrate; assay: dissociation from HJ; assay type: binding
[14] = test system: central thymine bases of HJ; details: bound to HJ; cited from earlier work
[15] = test system: flayed duplex DNA; details: cited from earlier work
[16] = molecular target: T1, (WRWYCR)2; assay: 2-AP fluorescence quenching
[17] = molecular target: T1, (WRWYCR)2; assay: 2-AP fluorescence quenching
[18] = molecular target: T3, (KWWCRW)2 (synthetic); assay: 2-AP fluorescence quenching
T3 chain: KWWCRW

[19] = molecular target: T4, WKHYNY (synthetic); assay: 2-AP fluorescence quenching
T4 chain: WKHYNY

Molecule: WKHYNY
- binding to protein-free HJ ([1]; gel shift assays): has not been detected; also recorded: does not bind protein-free junctions
- 2-AP quenching / interaction with 4AP1 in HJ [2]: does not interact; also recorded: almost no quenching
- 2-AP quenching ([2]; up to 32-fold excess of peptide dimer (6.4 μM)): little if any effect
- quenching effect on 2-AP with Cre/HJ complex [3]: concentration-dependent quenching effect on 2-AP

Molecule: (KWWCRW)2 (disulfide)
- quenching of 2-AP in the center of HJ and replication forks [4]: quench the fluorescence of 2-AP bases
- 2-AP quenching / interaction with 4AP1 in HJ [2]: interacts with 4AP1 in the HJ substrate
- binding to free HJ DNA [5]: bind specifically to free HJ DNA
- potency relative to (WRWYCR)2 ([5]; data not shown): nearly as potent as (WRWYCR)2
- binding to protein-free junctions ([5]; gel shift and footprinting assays, data not shown): binds to protein-free junctions
- inhibition of unwinding of branched DNA substrates by RecG [6]: inhibit unwinding of branched DNA substrates
- inhibition of HJ resolution by RuvABC [7]: inhibit
- IC50 ([7]; read-out: IC50, RuvABC): ~50 nM
- inhibition of D-loop unwinding activity [8]: inhibit the D-loop unwinding activity
- binding to replication forks by band shift [9]: unable to detect binding

Molecule: KWWCRW
- binding to replication fork-like substrates [10]: bind to replication fork-like substrates

Molecule: WRWYCR
- binding to replication fork-like substrates [10]: bind to replication fork-like substrates

B1: HJ (oligos 1-4) (structured_DNA)
DNA 1: CGCGGTACGGCCGGAAGCCTGCTTTTTTATACAAGCTTAACTCCC
DNA 2: GGGAGTTAAGCTTGTATAAATGAGGTACTGTTAGGAATTCTCCAAGTGACTACGG
DNA 3: CCGTAGTCACTTGGAGAATTCCTAACAGTACCTCATTTATACCTGCAGCCGACGC
DNA 4: GCGTCGGCTGCAGGTATAAAAAAGCAGGCTTCCGGCCGTACCGCG
- Kd [11]: 12.5 nM
- binding result [12]: binds

B2: RecG: monomeric RecG helicase of Escherichia coli (protein, UniProt P24230 1-693, looked up)
ATP-dependent DNA helicase …: T2 sequence
- Kd of RecG by gel mobility shift relative to peptide ([1]; 50 ng nonspecific dsDNA): very similar
- time for half of bound RecG to dissociate ([13]; 0.02 μM RecG, 1 nM labeled HJ, 0.2 μM unlabeled HJ, 4°C): 25 min
- dissociation faster than peptide complex ([13]; RecG/HJ vs (WRWYCR)2/HJ): ~2 X
- increase in KMnO4 sensitivity of central thymine bases [14]: ~2 fold
- fold lower affinity for flayed DNA than HJ [15]: ≤ 100 fold

B3: Fork-4AP2 (complete fork) (structured_DNA)
DNA 1: CGCGGTACGGCCGGAAGCCTGGTTTACAATGCAAGCTTGACTGGCAGCCC
DNA 2: GCGTCGAGTCGGCTGCAGAGGTATAAAACCAGGCTTCCGGCCGTACCGCG
DNA 3: GGGCTGCCAGTCAAGCTTGCATTGT
DNA 4: TATACCTCTGCAGCCGACTCGACGC
modifications: one A of strand 4 is 2-aminopurine (AP2; underline lost)
- Kd [16]: 63.5 ± 12 nM
- binding signal [17]: 2 fold quenching (max)

B4: HJ-4AP2 (structured_DNA)
DNA 1: B3 DNA 1
DNA 2: GGGCTGCCAGTCAAGCTTGCATTGTTGGAGGTACTGTTAGGAATTCTCCAAGTGACTCGG
DNA 3: CCGAGTCACTTGGAGAATTCCTAACAGTACCTCCATATACCTCTGCAGCCGACTCGACGC
DNA 4: B3 DNA 2
modifications: one A near junction center of strand 4 is 2-aminopurine (AP2; underline lost)
- Kd [16]: 14.3 ± 3.2 nM

B5: Lead-4AP2 (leading strand fork) (structured_DNA)
DNA 1: B3 DNA 1
DNA 2: B3 DNA 2
DNA 3: GGGCTGCCAGTCAAGCTTGCATTGT
modifications: one A of strand 4 is 2-aminopurine (AP2; underline lost)
- Kd [16]: 132 ± 32.8 nM

B6: Lag-4AP2 (lagging strand fork) (structured_DNA)
DNA 1: B3 DNA 1
DNA 2: B3 DNA 2
DNA 3: TATACCTCTGCAGCCGACTCGACGC
modifications: one A of strand 4 is 2-aminopurine (AP2; underline lost)
- Kd [16]: 79.2 ± 17.3 nM

B7: Flayed-4AP2 (structured_DNA)
DNA 1: B3 DNA 1
DNA 2: B3 DNA 2
modifications: one A of strand 4 is 2-aminopurine (AP2; underline lost)
- Kd [16]: 628 ± 107 nM

B8: HJ-4AP1 (structured_DNA)
DNA 1: B3 DNA 1
DNA 2: B4 DNA 2
DNA 3: B4 DNA 3
DNA 4: B3 DNA 2
modifications: one A of strand 4 is 2-aminopurine (AP1; underline lost)
- binding result [18]: binds
- binding result [19]: no binding

Molecule: GCGTCGAGTCGGCTGCAGAGGTATAAAACCAGGCTTCCGGCCGTACCGCG (ssDNA, one A is 2-aminopurine (AP2; underline lost)) [Oligo (strand 4 AP2)]
- Kd [16]: 731 ± 134 nM
